target: Integrin alpha-M/beta-2 (Homo sapiens, UniProt P05107+P11215); test: Agonist activity at CD11b/CD18 expressed in K562 cells assessed as increase in cell adhesion to fibrinogen; format: functional, cell-based; conditions: k562
Summary of the method: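 K562 cells stably transfected with wild-type CD11b/CD18 were tested for compound-induced adhesion to immobilized fibrinogen. The assay was a no-wash cell-adhesion format in TBS containing 1 mM each Ca2+ and Mg2+. Compounds were tested over a range of concentrations. EC50 was taken as the concentration giving a 50% increase in cell adhesion.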

Chain of Integrin alpha-M/beta-2 (P05107 23-769 limits assumed, other chains not shown): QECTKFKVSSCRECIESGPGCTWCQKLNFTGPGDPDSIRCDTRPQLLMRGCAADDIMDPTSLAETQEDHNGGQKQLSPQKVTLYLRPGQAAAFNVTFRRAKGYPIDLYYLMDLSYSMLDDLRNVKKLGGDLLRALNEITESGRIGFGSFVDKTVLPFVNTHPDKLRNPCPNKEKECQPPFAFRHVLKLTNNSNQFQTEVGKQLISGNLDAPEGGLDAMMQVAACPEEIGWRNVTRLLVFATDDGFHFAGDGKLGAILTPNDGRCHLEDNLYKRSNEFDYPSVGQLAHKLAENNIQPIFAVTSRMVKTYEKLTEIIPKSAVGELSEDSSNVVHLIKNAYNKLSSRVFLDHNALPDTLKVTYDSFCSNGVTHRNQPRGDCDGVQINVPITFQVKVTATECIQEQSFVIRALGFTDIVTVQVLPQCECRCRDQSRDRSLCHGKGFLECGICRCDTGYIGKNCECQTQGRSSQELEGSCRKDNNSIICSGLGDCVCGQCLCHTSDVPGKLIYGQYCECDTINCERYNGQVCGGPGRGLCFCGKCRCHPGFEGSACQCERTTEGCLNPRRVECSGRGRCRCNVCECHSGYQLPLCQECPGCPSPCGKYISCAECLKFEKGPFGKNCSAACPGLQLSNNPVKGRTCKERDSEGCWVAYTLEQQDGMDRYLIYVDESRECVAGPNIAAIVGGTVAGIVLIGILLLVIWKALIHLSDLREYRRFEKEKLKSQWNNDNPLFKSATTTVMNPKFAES

Compound | EC50
NS(=O)(=O)c1ccc(N2C(=O)S/C(=C\c3ccc(Cc4ccccc4)o3)C2=O)cc1 | Not Active
COC(=O)C(C)N1C(=O)S/C(=C\c2ccc(-c3ccc(Cl)cc3Cl)o2)C1=O (configuration not stated) | Not Active
COC(=O)CN1C(=O)S/C(=C\c2ccc(Sc3ccccc3)o2)C1=O | Not Active
CCOC(=O)CN1C(=O)S/C(=C\c2ccc(-c3ccc(C(=O)O)cc3C)o2)C1=O | Not Active
CCOC(=O)CN1C(=O)S/C(=C\c2ccc(N3CCOCC3)o2)C1=O | Not Active
Cc1ccc(/C=C2\SC(=O)N(C)C2=O)o1 | Not Active
CCCN1C(=O)S/C(=C\c2ccc(-c3ccc(Cl)cc3Cl)o2)C1=O | Not Active

Further lines, results first:

EC50 | Compound
Not Active | O=C(CN1C(=O)S/C(=C\c2ccc(-c3ccc(Cl)cc3Cl)o2)C1=O)Nc1ccccc1F
Not Active | COC(=O)CN1C(=O)S/C(=C\c2ccc(-c3ccc(C(=O)O)cc3)o2)C1=O

same assay, conditions: read-out: EC50

Compound | EC50 [µM]
Cc1cccc(NC(=O)CN2C(=O)/C(=C/c3ccc(Cc4ccco4)o3)SC2=S)c1 | 18
O=C1S/C(=C\c2ccc(-c3ccc(Cl)cc3Cl)o2)C(=O)N1c1ccccc1 | > 50
CCOC(=O)CN1C(=O)S/C(=C\c2ccc(-c3ccc(C)cc3Br)o2)C1=O | 18.6
CCOC(=O)CN1C(=O)S/C(=C\c2ccc(N3CCCC3)o2)C1=O | 23.2

The next lines start with the values.

EC50 [µM] | Compound
22.3 | Cc1cccc(NC(=O)CN2C(=O)S/C(=C\c3ccc(-c4ccccc4)o3)C2=O)c1
35.6 | O=C(CN1C(=O)S/C(=C\c2ccc(-c3ccc(Cl)cc3Cl)o2)C1=O)c1ccccc1
13.6 | CCOC(=O)CN1C(=O)S/C(=C\c2ccc(-c3ccc(Cl)cc3Cl)o2)C1=O
10.5 | CCOC(=O)CN1C(=O)S/C(=C\c2ccc(-c3ccccc3)o2)C1=O
> 50 | Cc1ccc(C(=O)CN2C(=O)S/C(=C\c3ccc(-c4ccc(Cl)cc4)o3)C2=O)cc1
> 50 | CCOC(=O)CN1C(=O)S/C(=C\c2ccc(-c3ccc(Cl)c(C(=O)O)c3)o2)C1=O
40.9 | CCOC(=O)CN1C(=O)S/C(=C\c2ccc(-c3cc(C(=O)O)ccc3Cl)o2)C1=O
40.4 | CCOC(=O)CN1C(=O)S/C(=C\c2ccc(-c3ccc(Br)cc3)o2)C1=O

system: not listed separately; test: Selectivity ratio for CD11b/CD18 over CD11a/CD18; conditions: not given

Compound | Ratio
CCOC(=O)CN1C(=O)S/C(=C\c2ccc(-c3ccc(Cl)cc3Cl)o2)C1=O | 2
